Here are results for 2 compounds from ChEMBL document CHEMBL4251677, “Pentaminomycins A and B, Hydroxyarginine-Containing Cyclic Pentapeptides from Streptomyces sp. RK88-1441” (J Nat Prod, 2018).

Data set [1] deals with B16-F10. The data set can be described thus: Cytotoxicity against mouse B16F10 cells at 30 uM after 24 hrs by EZ-cytox dye based assay. The following applies: b16-f10, 24 h. The data set is classed as cell-based. The essentials:
(§1)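 Cells were seeded at 5.0 × 10^4 per well and grown 24 h, then exposed to compound for 24 h and washed with PBS. They were incubated 2 h in DMEM with EZ-Cytox reagent, and viability was read as water-soluble formazan optical density at 450 nm.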

The test system of data set [2] is 4T1. The experiment in a line: Cytotoxicity against mouse 4T1 cells at 30 uM after 24 hrs by EZ-cytox dye based assay. The data set is classed as cell-based. The following applies: 4t1, 24 h. The essentials:
as §1

Data set [3] concerns B16-F0. The data set can be described thus: Cytotoxicity against mouse B16F0 cells at 30 uM after 24 hrs by EZ-cytox dye based assay. The following applies: b16-f0, 24 h. The format is cell-based. The essentials: as §1
Data set [4] concerns HeLa. The experiment in a line: Cytotoxicity against human HeLa cells at 30 uM after 24 hrs by EZ-cytox dye based assay. The data set is classed as cell-based. The essentials:
as §1

The test system of data set [5] is B16-F10. The data set can be described thus: Antimelanogenic activity in mouse B16F10 cells assessed as inhibition of alpha-MSH-stimulated melanin synthesis by measuring reduction in TRP1 expression up to 10 uM measured after 24 hrs by Western blot analysis. The format is functional, cell-based. In outline:
(§2)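 B16F10 cells at 1.0 × 10^5 cells/mL were preincubated 24 h, then exposed to α-MSH (100 nM) plus 5, 7.5 or 10 μM compound for 24 h. Cells were lysed in M-per buffer. Whole-cell protein was run on SDS-PAGE and blotted to nitrocellulose, probed with anti-TRP-1 or anti-TRP-2 antibodies, and detected by chemiluminescence on film.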
(A western blot detects proteins with antibodies after separation by electrophoresis.)

The test system of data set [6] is B16-F10. The data set can be described thus: Antimelanogenic activity in mouse B16F10 cells assessed as inhibition of alpha-MSH-stimulated melanin synthesis by measuring reduction in TRP2 expression up to 10 uM measured after 24 hrs by Western blot analysis. The data set is classed as functional, cell-based. The essentials: as §2
The subject of data set [7] is B16-F10. The data set can be described thus: Antimelanogenic activity in mouse B16F10 cells assessed as inhibition of alpha-MSH-stimulated melanin synthesis up to 10 uM measured after 24 hrs. The format is functional, cell-based. In outline:
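B16F10 cells (3.5 × 10^4 per well) were grown 24 h in phenol red-free complete DMEM at 37 °C, 5% CO2. They were then given α-MSH (200 nM) with compound at 0–10 μM for 24 h. Cells were PBS-washed, trypsin-EDTA detached and centrifuged. Melanin was read as absorbance at 405 nm; mean ± SD, n = 3.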

Activity calls are given as the source filed them. No cut-off for these calls is given here. Starred links: 1 amine or outer side, 2 acyl side, 3 side chain; linkers in the order of their positions; H or OH if unused. Non-standard residues stand in square brackets, D forms with d. Residues, ends and D or L forms follow the SMILES beside them. X1 = N=C(N)N(O)CCC[C@H](N[*:1])C(=O)[*:2]

Regarding `CC(C)C[C@@H]1NC(=O)[C@@H](CC(C)C)NC(=O)[C@H](CCCN(O)C(=N)N)NC(=O)[C@H](Cc2c[nH]c3ccccc23)NC(=O)[C@@H](C(C)C)NC1=O` (cyclo(L[dV]W[X1][dL])), the Activity entry in data set [1], in data set [2], in data set [3] and in data set [4] was “Non-Toxic” each time.

On to `CC(C)C[C@H]1NC(=O)[C@H](CCCN(O)C(=N)N)NC(=O)[C@H](Cc2c[nH]c3ccccc23)NC(=O)[C@@H](C(C)C)NC(=O)[C@H](C(C)C)NC1=O`, for which the inhibition entry in data set [5], in data set [6] and in data set [7] was “Active” throughout. Also, the Activity result in data set [1], in data set [2], in data set [3] and in data set [4] was “Non-Toxic” throughout.
